{"source": "ChEMBL document CHEMBL4038306", "about": "“Development of an Aryloxazole Class of Hepatitis C Virus Inhibitors Targeting the Entry Stage of the Viral Replication Cycle” (J Med Chem, 2017)", "key": {"[1]": {"assay": "AUClast in CD-1 mouse plasma at 1 mg/kg, ip administered as single dose after 24 hrs by UPLC-MS/MS method", "assay_type": "ADME, organism-based", "how_it_was_run": "(§1)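 Adult male CD-1 mice (25–39 g), one i.p. dose of 0.1, 1 or 10 mg/kg. […] Drug levels measured by UPLC–MS/MS and reported as means ± SEM. […] Serum ALT was also monitored.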"}, "Plasma [2]": {"test_system": "Plasma", "assay": "AUC (infinity) in CD-1 mouse plasma at 0.1 mg/kg, ip administered as single dose after […] by UPLC-MS/MS method", "assay_type": "ADME, organism-based", "set-up": "dose 0.1 mg/kg, time infinity, route intraperitoneal", "settings": "in vivo"}, "[3]": {"assay": "Permeability of the compound by PAMPA", "assay_type": "physicochemical", "settings": "read-out: permeability", "how_it_was_run": "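Passive diffusion measured by stirred double-sink PAMPA; permeability expressed in 10⁻⁶ cm/s.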"}, "[4]": {"assay": "AUClast in CD-1 mouse liver at 1 mg/kg, ip administered as single dose after 24 hrs by UPLC-MS/MS method", "assay_type": "ADME, organism-based", "how_it_was_run": "as §1"}, "[5]": {"assay": "AUClast in CD-1 mouse plasma at 10 mg/kg, ip administered as single dose after 24 hrs by UPLC-MS/MS method", "assay_type": "ADME, organism-based", "how_it_was_run": "as §1"}, "[6]": {"assay": "AUClast in CD-1 mouse liver at 0.1 mg/kg, ip administered as single dose after 24 hrs by UPLC-MS/MS method", "assay_type": "ADME, organism-based", "how_it_was_run": "as §1"}, "Plasma [7]": {"test_system": "Plasma", "assay": "Tmax in CD-1 mouse plasma at 0.1 mg/kg, ip administered as single dose after […] by UPLC-MS/MS method", "assay_type": "ADME, organism-based", "settings": "in vivo"}, "[8]": {"assay": "Cmax in CD-1 mouse liver at 0.1 mg/kg, ip administered as single dose after 24 hrs by UPLC-MS/MS method", "assay_type": "ADME, organism-based", "set-up": "dose 0.1 mg/kg, route intraperitoneal", "how_it_was_run": "as §1"}, "[9]": {"assay": "AUClast in CD-1 mouse liver at 10 mg/kg, ip administered as single dose after 24 hrs by UPLC-MS/MS method", "assay_type": "ADME, organism-based", "how_it_was_run": "as §1"}, "[10]": {"assay": "Cmax in CD-1 mouse plasma at 0.1 mg/kg, ip administered as single dose after 24 hrs by UPLC-MS/MS method", "assay_type": "ADME, organism-based", "set-up": "dose 0.1 mg/kg, route intraperitoneal", "how_it_was_run": "as §1"}, "[11]": {"assay": "Ratio of Cmax in CD-1 mouse liver to plasma at 0.1 mg/kg, ip administered as single dose after 24 hrs", "assay_type": "ADME, organism-based", "how_it_was_run": "(§2)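 Adult male CD-1 mice (25–39 g) received one intraperitoneal dose. Plasma and liver were sampled at set time points, n = 3 mice per time point. Compound levels were measured by UPLC–MS/MS.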"}, "[12]": {"assay": "Drug uptake in CD-1 mouse liver at 1 mg/kg, ip administered as single dose after 24 hrs by UPLC-MS/MS method", "assay_type": "ADME, organism-based", "settings": "read-out: Drug uptake", "how_it_was_run": "as §1"}, "[13]": {"assay": "Ratio of AUClast in CD-1 mouse liver to plasma at 1 mg/kg, ip administered as single dose after 24 hrs", "assay_type": "ADME, organism-based", "settings": "read-out: Ratio AUC", "how_it_was_run": "(§3)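 Adult male CD-1 mice (25–39 g), n = 3 per sampling time point, given one i.p. dose (0.1, 1 or 10 mg/kg). Plasma and liver levels measured by UPLC–MS/MS. […] Serum ALT was monitored alongside.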"}, "[14]": {"assay": "Ratio of AUC (infinity) in CD-1 mouse liver to plasma at 0.1 mg/kg, ip administered as single dose after […]", "assay_type": "ADME, organism-based", "settings": "read-out: Ratio AUC"}, "[15]": {"assay": "Tmax in CD-1 mouse plasma at 0.1 mg/kg, ip administered as single dose after 24 hrs by UPLC-MS/MS method", "assay_type": "ADME, organism-based", "how_it_was_run": "as §1"}, "[16]": {"assay": "Ratio of Cmax in CD-1 mouse liver to plasma at 0.1 mg/kg, ip administered as single dose after […]", "assay_type": "ADME, organism-based", "settings": "liver and plasma"}, "[17]": {"assay": "Cmax in CD-1 mouse plasma at 1 mg/kg, ip administered as single dose after 24 hrs by UPLC-MS/MS method", "assay_type": "ADME, organism-based", "set-up": "dose 1 mg/kg, route intraperitoneal", "how_it_was_run": "as §1"}, "[18]": {"assay": "Cmax in CD-1 mouse liver at 1 mg/kg, ip administered as single dose after 24 hrs by UPLC-MS/MS method", "assay_type": "ADME, organism-based", "set-up": "dose 1 mg/kg, route intraperitoneal", "how_it_was_run": "as §1"}, "[19]": {"assay": "Cmax in CD-1 mouse liver at 10 mg/kg, ip administered as single dose after 24 hrs by UPLC-MS/MS method", "assay_type": "ADME, organism-based", "set-up": "dose 10 mg/kg, route intraperitoneal", "how_it_was_run": "as §1"}, "[20]": {"assay": "Tmax in CD-1 mouse liver at 0.1 mg/kg, ip administered as single dose after […] by UPLC-MS/MS method", "assay_type": "ADME, organism-based"}, "[21]": {"assay": "AUClast in CD-1 mouse liver at 0.1 mg/kg, ip administered as single dose after […] by UPLC-MS/MS method", "assay_type": "ADME, organism-based"}, "[22]": {"assay": "Ratio of Cmax in CD-1 mouse liver to plasma at 1 mg/kg, ip administered as single dose after 24 hrs", "assay_type": "ADME, organism-based", "how_it_was_run": "as §2"}, "[23]": {"assay": "Drug uptake in CD-1 mouse liver at 0.1 mg/kg, ip administered as single dose after 5 mins by UPLC-MS/MS method", "assay_type": "ADME, organism-based", "settings": "read-out: Drug uptake", "how_it_was_run": "as §1"}, "[24]": {"assay": "AUClast in CD-1 mouse plasma at 0.1 mg/kg, ip administered as single dose after 24 hrs by UPLC-MS/MS method", "assay_type": "ADME, organism-based", "how_it_was_run": "as §1"}, "[25]": {"assay": "Tmax in CD-1 mouse liver at 10 mg/kg, ip administered as single dose after 24 hrs by UPLC-MS/MS method", "assay_type": "ADME, organism-based", "how_it_was_run": "as §1"}, "[26]": {"assay": "Ratio of AUClast in CD-1 mouse liver to plasma at 0.1 mg/kg, ip administered as single dose after 24 hrs", "assay_type": "ADME, organism-based", "settings": "read-out: Ratio AUC", "how_it_was_run": "as §3"}, "[27]": {"assay": "Ratio of AUClast in CD-1 mouse liver to plasma at 0.1 mg/kg, ip administered as single dose after […]", "assay_type": "ADME, organism-based", "settings": "read-out: Ratio AUC"}, "[28]": {"assay": "Ratio of Cmax in CD-1 mouse liver to plasma at 10 mg/kg, ip administered as single dose after 24 hrs", "assay_type": "ADME, organism-based", "how_it_was_run": "as §2"}, "[29]": {"assay": "AUClast in CD-1 mouse plasma at 0.1 mg/kg, ip administered as single dose after […] by UPLC-MS/MS method", "assay_type": "ADME, organism-based"}, "[30]": {"assay": "Tmax in CD-1 mouse plasma at 10 mg/kg, ip administered as single dose after 24 hrs by UPLC-MS/MS method", "assay_type": "ADME, organism-based", "how_it_was_run": "as §1"}, "[31]": {"assay": "Tmax in CD-1 mouse liver at 0.1 mg/kg, ip administered as single dose after 24 hrs by UPLC-MS/MS method", "assay_type": "ADME, organism-based", "how_it_was_run": "as §1"}, "[32]": {"assay": "Cmax in CD-1 mouse liver at 0.1 mg/kg, ip administered as single dose after […] by UPLC-MS/MS method", "assay_type": "ADME, organism-based", "set-up": "dose 0.1 mg/kg, route intraperitoneal"}, "[33]": {"assay": "Tmax in CD-1 mouse liver at 1 mg/kg, ip administered as single dose after 24 hrs by UPLC-MS/MS method", "assay_type": "ADME, organism-based", "how_it_was_run": "as §1"}, "[34]": {"assay": "Tmax in CD-1 mouse plasma at 1 mg/kg, ip administered as single dose after 24 hrs by UPLC-MS/MS method", "assay_type": "ADME, organism-based", "how_it_was_run": "as §1"}, "Plasma [35]": {"test_system": "Plasma", "assay": "Cmax in CD-1 mouse plasma at 0.1 mg/kg, ip administered as single dose after […] by UPLC-MS/MS method", "assay_type": "ADME, organism-based", "set-up": "dose 0.1 mg/kg, route intraperitoneal", "settings": "in vivo"}, "[36]": {"assay": "Cmax in CD-1 mouse plasma at 10 mg/kg, ip administered as single dose after 24 hrs by UPLC-MS/MS method", "assay_type": "ADME, organism-based", "set-up": "dose 10 mg/kg, route intraperitoneal", "how_it_was_run": "as §1"}, "[37]": {"assay": "Ratio of AUClast in CD1 mouse liver to plasma at 10 mg/kg, ip administered as single dose after 24 hrs", "assay_type": "ADME, organism-based", "settings": "CD-1, mouse, read-out: Ratio AUC", "how_it_was_run": "as §3"}}}
{"smiles": "Cc1oc(-c2ccc(Cl)c(Cl)c2)nc1CN1CCC(C(=O)NCCCN2C[C@H](C)C[C@H](C)C2)CC1", "values": [{"measurement": "AUC(0-t) at 24 h", "setting": "[1]", "result": 0.88, "unit": "µM·h"}, {"measurement": "AUC", "setting": "Plasma [2]", "result": 0.0639, "unit": "µM·h"}, {"measurement": "Papp", "setting": "[3]", "result": 522, "unit": "×10⁻⁶ cm/s"}, {"measurement": "AUC(0-t) at 24 h", "setting": "[4]", "result": 197, "unit": "µM·h"}, {"measurement": "AUC(0-t) at 24 h", "setting": "[5]", "result": 17.6, "unit": "µM·h"}, {"measurement": "AUC(0-t) at 24 h", "setting": "[6]", "result": 19.7, "unit": "µM·h"}, {"measurement": "Tmax", "setting": "Plasma [7]", "result": 4.98, "unit": "min"}, {"measurement": "Cmax", "setting": "[8]", "result": 1110, "unit": "nM"}, {"measurement": "AUC(0-t) at 24 h", "setting": "[9]", "result": 719, "unit": "µM·h"}, {"measurement": "Cmax", "setting": "[10]", "result": 8.76, "unit": "nM"}, {"measurement": "Kp at 24 h", "setting": "[11]", "result": 126}, {"measurement": "concentration at 24 h", "setting": "[12]", "result": "3330 to 9820", "unit": "nM"}, {"measurement": "Kp at 24 h", "setting": "[13]", "result": 224}, {"measurement": "Kp at […]", "setting": "[14]", "result": 510}, {"measurement": "Tmax", "setting": "[15]", "result": 4.98, "unit": "min"}, {"measurement": "Kp at […]", "setting": "[16]", "result": 126}, {"measurement": "Cmax", "setting": "[17]", "result": 146, "unit": "nM"}, {"measurement": "Cmax", "setting": "[18]", "result": 9820, "unit": "nM"}, {"measurement": "Cmax", "setting": "[19]", "result": 34500, "unit": "nM"}, {"measurement": "Tmax at […]", "setting": "[20]", "result": 7, "unit": "h"}, {"measurement": "AUC(0-t) at […]", "setting": "[21]", "result": 52.3, "unit": "µM·h"}, {"measurement": "Kp at 24 h", "setting": "[22]", "result": 67}, {"measurement": "concentration at 5 min", "setting": "[23]", "result": 390, "unit": "nM"}, {"measurement": "AUC(0-t) at 24 h", "setting": "[24]", "result": 0.0494, "unit": "µM·h"}, {"measurement": "Tmax", "setting": "[25]", "result": 7, "unit": "h"}, {"measurement": "Kp at 24 h", "setting": "[26]", "result": 399}, {"measurement": "Kp at […]", "setting": "[27]", "result": 448}, {"measurement": "Kp at 24 h", "setting": "[28]", "result": 7}, {"measurement": "AUC(0-t) at […]", "setting": "[29]", "result": 0.117, "unit": "µM·h"}, {"measurement": "Tmax", "setting": "[30]", "result": 4.98, "unit": "min"}, {"measurement": "Tmax", "setting": "[31]", "result": 7, "unit": "h"}, {"measurement": "Cmax at […]", "setting": "[32]", "result": 1110, "unit": "nM"}, {"measurement": "Tmax", "setting": "[33]", "result": 4, "unit": "h"}, {"measurement": "Tmax", "setting": "[34]", "result": 0.25, "unit": "h"}, {"measurement": "Cmax", "setting": "Plasma [35]", "result": 8.76, "unit": "nM"}, {"measurement": "Cmax", "setting": "[36]", "result": 4740, "unit": "nM"}, {"measurement": "Kp at 24 h", "setting": "[37]", "result": 41}]}
